The source of these data is ChEMBL document CHEMBL1139970, “3,4-Dihydro-2H-benzo[1,4]oxazine derivatives as 5-HT6 receptor antagonists” (Bioorg Med Chem Lett, 2007).

For data set [1], the target named is 5-hydroxytryptamine receptor 6 (Homo sapiens, UniProt P50406). Put plainly: Displacement of [3H]LSD from human recombinant 5HT6 receptor expressed in HEK293 cells. The data set is classed as cell-based. In outline:
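Competition binding against [3H]LSD, run at 37 °C on HEK293 cells expressing recombinant human 5-HT6 receptor. Affinity is expressed as pKi, with standard deviation of the pKi estimates 0.05–0.3.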
(Loss of bound radioactivity is the signal in a displacement assay; it reports binding, not function.)

A short description of data set [2]: Ratio of drug level in brain to plasma in rat at 2 mg/kg, iv after 1 hr. The data set is classed as ADME, organism-based. Also noted: dose 2 mg/kg, route intravenous. In outline:
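Rats received a single intravenous 2 mg/kg dose. At 1 h post-dose, drug levels in whole brain homogenate and plasma were quantified by HPLC–MS/MS, and the brain-to-plasma ratio was calculated.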

Data set [3] concerns the target T1, hERG (KCNH2) (Homo sapiens, UniProt Q12809). In words: Inhibition of hERG current at 1 uM by patch clamp electrophysiology assay. The data set is classed as toxicity. The method, boiled down:
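Conventional patch-clamp electrophysiology measuring inhibition of hERG outward current at a single test concentration. Baseline set to 0%; mean with SEM from n = 2 cells.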

The target in data set [4] is T1, hERG (KCNH2). In words: Inhibition of hERG current by patch clamp electrophysiology assay. The data set is classed as toxicity. (Block of hERG is tested as a sign of cardiac risk.)

T1 sequence (Q12809 whole entry): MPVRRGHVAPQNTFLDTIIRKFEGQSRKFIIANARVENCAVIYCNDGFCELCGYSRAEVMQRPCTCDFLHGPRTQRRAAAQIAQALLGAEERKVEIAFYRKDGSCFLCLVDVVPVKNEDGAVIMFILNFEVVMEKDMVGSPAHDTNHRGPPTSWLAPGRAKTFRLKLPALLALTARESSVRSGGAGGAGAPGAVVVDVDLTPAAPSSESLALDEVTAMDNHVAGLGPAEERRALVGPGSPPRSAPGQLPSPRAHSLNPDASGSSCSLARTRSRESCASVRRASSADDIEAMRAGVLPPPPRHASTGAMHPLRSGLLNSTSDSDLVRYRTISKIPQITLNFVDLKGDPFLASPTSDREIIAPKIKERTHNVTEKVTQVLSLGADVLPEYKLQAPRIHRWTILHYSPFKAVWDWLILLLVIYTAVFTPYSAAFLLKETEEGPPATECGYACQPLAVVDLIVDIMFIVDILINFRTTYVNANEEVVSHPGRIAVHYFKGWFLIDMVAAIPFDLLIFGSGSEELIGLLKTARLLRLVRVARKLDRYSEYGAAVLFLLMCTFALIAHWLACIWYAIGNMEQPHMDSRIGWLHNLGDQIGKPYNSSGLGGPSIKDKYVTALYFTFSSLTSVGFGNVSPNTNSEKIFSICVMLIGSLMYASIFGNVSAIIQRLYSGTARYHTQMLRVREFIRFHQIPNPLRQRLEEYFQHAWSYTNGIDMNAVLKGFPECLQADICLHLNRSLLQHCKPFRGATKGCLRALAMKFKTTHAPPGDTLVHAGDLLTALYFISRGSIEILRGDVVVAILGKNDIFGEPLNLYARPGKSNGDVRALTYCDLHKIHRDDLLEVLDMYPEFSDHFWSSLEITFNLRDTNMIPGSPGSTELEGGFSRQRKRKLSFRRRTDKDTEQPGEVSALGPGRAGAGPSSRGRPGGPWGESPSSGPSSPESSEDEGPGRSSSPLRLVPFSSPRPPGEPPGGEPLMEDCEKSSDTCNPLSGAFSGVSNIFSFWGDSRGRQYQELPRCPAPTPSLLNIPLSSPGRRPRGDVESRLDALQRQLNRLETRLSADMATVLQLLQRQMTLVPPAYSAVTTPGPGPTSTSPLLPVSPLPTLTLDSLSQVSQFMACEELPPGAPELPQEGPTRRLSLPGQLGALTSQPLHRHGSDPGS
Sequence of 5-hydroxytryptamine receptor 6 (P50406 whole entry): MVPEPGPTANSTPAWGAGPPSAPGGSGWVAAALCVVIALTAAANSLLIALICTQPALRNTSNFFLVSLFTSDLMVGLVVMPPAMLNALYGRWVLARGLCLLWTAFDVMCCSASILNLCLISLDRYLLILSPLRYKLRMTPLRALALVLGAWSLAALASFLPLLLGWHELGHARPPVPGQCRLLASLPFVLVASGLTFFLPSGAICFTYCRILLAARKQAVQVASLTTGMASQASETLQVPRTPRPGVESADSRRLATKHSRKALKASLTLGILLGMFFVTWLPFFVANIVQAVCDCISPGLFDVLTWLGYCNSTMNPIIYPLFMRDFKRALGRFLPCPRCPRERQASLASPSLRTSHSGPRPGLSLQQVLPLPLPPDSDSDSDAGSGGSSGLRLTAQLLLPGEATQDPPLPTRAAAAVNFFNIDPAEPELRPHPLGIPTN

As for `O=S(=O)(c1ccccc1)N1CCOc2c(N3CCNCC3)cccc21`, in data set [1], the Ki – broadly, the equilibrium dissociation constant of an inhibitor or competing ligand from its target – is 12.6 nM.

With `O=S(=O)(c1ccccc1F)N1CCOc2c(N3CCNCC3)cccc21`, the Kp (usually tissue or fluid exposure divided by exposure in the circulation) at 1 h in data set [2] stood at 1.8. Besides, the inhibition (commonly the relative decrease from the control value, in per cent) at 1 µM at hERG (KCNH2) [3] worked out at 9.9%. In addition, the IC20 (in general, the concentration at which the effect reaches the 20% level) against hERG (KCNH2) [4] was 2200 nM.

Regarding `O=S(=O)(c1cccc(Cl)c1)N1CCOc2c(N3CCNCC3)cccc21`, the concentration ratio (Kp) at 1 h in data set [2] stood at 1.4. In data set [1], the inhibition constant Ki was 2 nM.

With `O=S(=O)(c1cccc(F)c1)N1CCOc2c(N3CCNCC3)cccc21`, the inhibition constant (Ki) in data set [1] was 10 nM.

Turning to `CS(=O)(=O)Nc1cccc(S(=O)(=O)N2CCOc3c(N4CCNCC4)cccc32)c1`, the Ki in data set [1] is 200 nM.

Turning to `CS(=O)(=O)c1ccccc1S(=O)(=O)N1CCOc2c(N3CCNCC3)cccc21`, the inhibition constant (Ki) in data set [1] is 316 nM.

Take `O=S(=O)(c1cccc2cccnc12)N1CCOc2c(N3CCNCC3)cc(Cl)cc21`: the Ki in data set [1] is 0.631 nM.

As for `Cc1cc(N2CCNCC2)c2c(c1)N(S(=O)(=O)c1ccccc1F)CCO2`, 1 µM produced 26.5% inhibition against hERG (KCNH2) [3]. Moreover, in data set [1], the Ki is 0.398 nM.

On to `Cc1cc(N2CCNCC2)c2c(c1)N(S(=O)(=O)c1ccccc1C#N)CCO2`, for which 1 µM produced 14.2% inhibition against hERG (KCNH2) [3]. Also, the Ki in data set [1] is 2 nM.

Regarding `O=S(=O)(c1ccccc1F)N1CCOc2c(N3CCNCC3)cc(F)cc21`, the inhibition at 1 µM on hERG (KCNH2) [3] worked out at 26%. Besides, the Ki in data set [1] is 0.631 nM.

Turning to `O=S(=O)(c1ccccc1F)N1CCOc2c(N3CCNCC3)cc(Cl)cc21`, the Kp at 1 h in data set [2] was 2.7. This molecule yielded an inhibition at 1 µM on hERG (KCNH2) [3] of 45.2%. For the same molecule, in data set [1], the Ki was 0.398 nM.

As to `COc1cc(N2CCNCC2)c2c(c1)N(S(=O)(=O)c1ccccc1)CCO2`, in data set [2], the Kp at 1 h turned out to be 0.8. Besides, at hERG (KCNH2) [3], testing at 1 µM gave an inhibition of 34%. In addition, the inhibition constant Ki in data set [1] is 0.398 nM.

As to `CC(C)(C)c1cc(N2CCNCC2)c2c(c1)N(S(=O)(=O)c1ccccc1F)CCO2`, the inhibitory constant (Ki) in data set [1] is 7.94 nM.

For the molecule `Nc1ccc(S(=O)(=O)N2CCOc3c(N4CCNCC4)cc(F)cc32)cc1`, the Ki in data set [1] was 1.26 nM.

As to `CC1(C)CN(S(=O)(=O)c2ccccc2F)c2cccc(N3CCNCC3)c2O1`, the Ki in data set [1] was 0.316 nM.

With `Nc1cccc2c1OCCN2S(=O)(=O)c1ccccc1F`, the inhibition constant (Ki) in data set [1] was 631 nM.

For `Cc1cc(N2CC(C)NC(C)C2)c2c(c1)N(S(=O)(=O)c1ccc(Cl)cc1)CCO2` (stereo not given), in data set [1], the Ki was 39.8 nM.

With `CC1(C)CN(S(=O)(=O)c2ccccc2)c2cc(F)cc(C3CCNCC3)c2O1`, the inhibition constant (Ki) in data set [1] was 3.98 nM.

As for `CN(C)CCNc1cccc2c1OC(C)(C)CN2S(=O)(=O)c1cccc(F)c1`, the inhibition constant Ki in data set [1] is 126 nM.

Regarding `Cc1cc(N2CCNCC2)c2c(c1)N(S(=O)(=O)c1ccccc1)CCO2`, the Kp at 1 h in data set [2] was determined as 1. Moreover, testing at 1 µM against hERG (KCNH2) [3] gave an inhibition of 23.2%. For the same molecule, the Ki in data set [1] is 2.51 nM.

With `COc1cc(N2CCNCC2)c2c(c1)N(S(=O)(=O)c1ccccc1F)CCO2`, in data set [1], the Ki is 0.158 nM.

For `O=S(=O)(c1ccccc1F)N1CC2(CCC2)Oc2c(N3CCNCC3)cccc21`, the Ki in data set [1] is 0.631 nM.

With `O=S(=O)(c1ccccc1)N1CCOc2c(N3CCCNCC3)cc(Cl)cc21`, in data set [1], the Ki was 3.98 nM.

Regarding `O=S(=O)(c1ccccc1Cl)N1CCOc2c(N3CCNCC3)cccc21`, the Kp at 1 h in data set [2] was determined as 1.6. Moreover, at 1 µM the inhibition on hERG (KCNH2) [3] was 28.2%. In addition, the inhibitory constant (Ki) in data set [1] is 3.16 nM.

As to `O=S(=O)(c1cccc2ccccc12)N1CCOc2c(N3CCNCC3)cc(Cl)cc21`, in data set [1], the Ki was 0.794 nM.

With `CC1(C)CN(S(=O)(=O)c2cccc(F)c2)c2cc(F)cc(C3CCNCC3)c2O1`, the Ki in data set [1] is 5.01 nM.
